This is an account of results in ChEMBL document CHEMBL4359872, “Identification of potent triazolylpyridine nicotinamide phosphoribosyltransferase (NAMPT) inhibitors bearing a 1,2,3-triazole tail group” (Eur J Med Chem, 2019).

Each structure is given as a SMILES string.

Series [1] is described as follows: Thermodynamic solubility of compound in water after 24 hrs by LC-UV based shake flask method. It is filed as physicochemical. The settings on record: buffer. In outline:
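Thermodynamic water solubility measured by saturation shake flask, with the concentration of the saturated solution reported.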

The subject of series [2] is Lymphocyte. Put plainly: Genotoxicity in human primary lymphocytes in presence of S9 fraction by GreenScreen assay. It is filed as toxicity, cell-based.
Series [3] deals with Lymphocyte. Kind of series: Genotoxicity in human primary lymphocytes assessed as induction of DNA damage up to 1000 uM by GreenScreen assay. The class given is toxicity, cell-based.
For series [4], the system named is TK6. Put plainly: Genotoxicity in human TK6 cells in presence of S9 fraction by GreenScreen assay. The class given is toxicity, cell-based.
Series [5] concerns TK6. Kind of series: Genotoxicity in human TK6 cells assessed as induction of DNA damage up to 1000 uM by GreenScreen assay. The class given is toxicity, cell-based.
Series [6] in a line: Drug metabolism in human liver microsomes assessed as aliphatic hydroxylation of paraffin linker at 50 uM measured after 60 mins […] by LC-ESI/MS analysis. It is filed as ADME, Microsome. The settings on record: 1 h. A general note: Liver microsomes are a subcellular fraction often used to study metabolism.
Series [7] in a line: Drug metabolism in human liver microsomes assessed as pyridine N-oxidation at 50 uM measured after 60 mins […] by LC-ESI/MS analysis. It is filed as ADME, Microsome. To be noted: 1 h.
Series [8] in a line: Drug metabolism in human liver microsomes assessed as oxidative N-dealkylation at 50 uM measured after 60 mins […] by LC-ESI/MS analysis. The class given is ADME, Microsome. To be noted: 1 h.
Series [9] is described as follows: Drug metabolism in Wistar Han rat liver microsomes assessed as aliphatic hydroxylation of paraffin linker at 50 uM measured after 60 mins […] by LC-ESI/MS analysis. The class given is ADME, Microsome. The settings on record: 1 h.
The nature of series [10]: Drug metabolism in Wistar Han rat liver microsomes assessed as pyridine N-oxidation at 50 uM measured after 60 mins […] by LC-ESI/MS analysis. It is filed as ADME, Microsome. To be noted: 1 h.
Series [11] is described as follows: Drug metabolism in Wistar Han rat liver microsomes assessed as oxidative N-dealkylation at 50 uM measured after 60 mins […] by LC-ESI/MS analysis. To be noted: 1 h. It is filed as ADME, Microsome.
The nature of series [12]: Kinetic aqueous solubility of the compound in 80:20 PBS/acetonitrile solution at 200 uM by HTS assay. The class given is physicochemical. The settings on record: buffer.

With `O=C(NCCCCCCCn1cc(-c2cccnc2)nn1)c1ccccc1-c1ccccc1`, the Therm_solubility entry in [1] is on record as “Soluble”. Also, in series [2], the LEC was found to be 125 µM. Further, the Activity result in series [3] and in [5] was “Non-Toxic” each time. The MTC in series [4] came to 125 µM. In addition, the Drug metabolism entry in [6], in series [7], in series [8], in series [9], in series [10] and in series [11] was “Metabolite_Detected” throughout. Besides, the Kinetic_solubility entry in [12] is listed as “Soluble”.
